The results in this text go back to ChEMBL document CHEMBL1138725, “Discovery of novel 2-(aminoheteroaryl)-thiazole-5-carboxamides as potent and orally active Src-family kinase p56(Lck) inhibitors” (Bioorg Med Chem Lett, 2004).

Series [1] in a line: In vitro inhibitory activity against recombinant p56 lck tyrosine kinase expressed as a His-tagged protein in insect cells. Put shortly: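 Mean of three separate experiments, with standard deviation within ±10%.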
Series [2] is described as follows: […] inhibitory activity against proliferation of normal human peripheral blood T lymphocytes. Type of series: functional.
In series [3] the target is Cyclin-dependent kinase 4 (Homo sapiens, UniProt P11802). The series can be described thus: Inhibitory activity against Cyclin-dependent kinase 4. An outline of the steps:
(§1)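 Kinase selectivity panel: IC50 for inhibition of each isolated kinase enzyme, reported as the mean of three experiments.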

Series [4] is filed under the species Rattus norvegicus. Put plainly: Dose required for inhibition of paw swelling in rat adjuvant rheumatoid arthritis model; significant reduction observed after 7 days. The format is functional.
The target of series [5] is T1, Tyrosine-protein kinase JAK3 (Homo sapiens, UniProt P52333).
T1 sequence (P52333 whole entry): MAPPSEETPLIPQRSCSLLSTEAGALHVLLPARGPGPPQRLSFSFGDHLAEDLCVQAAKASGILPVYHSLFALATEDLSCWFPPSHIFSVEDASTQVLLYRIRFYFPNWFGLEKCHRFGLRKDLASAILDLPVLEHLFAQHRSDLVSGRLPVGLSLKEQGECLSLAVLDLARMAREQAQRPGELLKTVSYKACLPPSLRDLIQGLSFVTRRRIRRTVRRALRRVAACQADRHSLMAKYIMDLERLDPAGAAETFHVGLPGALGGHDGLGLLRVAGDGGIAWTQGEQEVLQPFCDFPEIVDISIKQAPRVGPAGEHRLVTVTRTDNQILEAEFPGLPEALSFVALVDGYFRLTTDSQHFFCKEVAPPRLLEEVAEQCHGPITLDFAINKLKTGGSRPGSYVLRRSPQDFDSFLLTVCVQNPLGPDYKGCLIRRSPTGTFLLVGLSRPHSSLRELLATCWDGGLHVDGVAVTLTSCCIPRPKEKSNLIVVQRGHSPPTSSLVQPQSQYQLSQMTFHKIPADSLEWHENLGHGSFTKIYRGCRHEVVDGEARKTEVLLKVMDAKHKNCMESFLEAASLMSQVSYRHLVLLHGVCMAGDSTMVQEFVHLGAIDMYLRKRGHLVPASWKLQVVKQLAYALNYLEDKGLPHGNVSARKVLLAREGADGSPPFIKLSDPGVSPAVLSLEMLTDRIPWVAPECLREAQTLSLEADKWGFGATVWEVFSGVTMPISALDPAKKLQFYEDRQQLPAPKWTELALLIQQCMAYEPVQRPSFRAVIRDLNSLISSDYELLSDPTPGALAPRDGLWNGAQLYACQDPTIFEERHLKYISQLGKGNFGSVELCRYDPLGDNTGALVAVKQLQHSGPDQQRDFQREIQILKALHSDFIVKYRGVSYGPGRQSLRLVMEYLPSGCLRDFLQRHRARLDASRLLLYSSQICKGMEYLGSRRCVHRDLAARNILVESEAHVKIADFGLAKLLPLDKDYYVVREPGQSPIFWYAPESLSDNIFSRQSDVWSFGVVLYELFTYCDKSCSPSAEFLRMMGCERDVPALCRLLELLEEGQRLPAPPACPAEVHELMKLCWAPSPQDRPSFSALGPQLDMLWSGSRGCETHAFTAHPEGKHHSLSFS
Put plainly: inhibitory activity against Janus kinase 3. An outline of the steps:
(§2)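 Purified kinase enzyme inhibition, reported as IC50 in µM. Each value is the mean of three independent experiments.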

The nature of series [6]: Mean residence time was determined in rats at a single dose of 10 mg/kg i.v. and p.o. Type of series: ADME, organism-based. On the set-up: dose 10 mg/kg, route oral. The note with it: rat, in vivo, po.
Series [7] is described as follows: Plasma clearance was determined in rats at a single dose of 10 mg/kg i.v. and p.o. Type of series: ADME, organism-based. On the set-up: dose 10 mg/kg, route oral. The conditions noted are these: rat, in vivo, po.
A short description of series [8]: Half-life was determined in rats at a single dose of 10 mg/kg i.v. and p.o. The conditions noted are these: rat, in vivo, po. On the set-up: dose 10 mg/kg, route oral. Type of series: ADME, organism-based.
The nature of series [9]: Oral bioavailability was determined in rats at a single dose of 10 mg/kg i.v. and p.o. The format is ADME, organism-based. The conditions noted are these: rat, in vivo.
Series [10] can be described thus: Maximum plasma concentration was determined in rats at a single dose of 10 mg/kg i.v. and p.o. Type of series: ADME, organism-based. Also noted: dose 10 mg/kg, route oral. The conditions noted are these: rat, po.
For series [11], the target named is Receptor tyrosine-protein kinase erbB-2 (Homo sapiens, UniProt P04626). The series can be described thus: Inhibitory activity against HER2 kinase. Put shortly: as §1
In series [12] the target is Cyclin-dependent kinase 2 (Homo sapiens, UniProt P24941). Put plainly: Inhibitory activity against Cyclin-dependent kinase 2.
Series [13] is described as follows: Inhibitory activity against Fibroblast growth factor receptor 1. Put shortly:
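Enzyme IC50 was measured within a kinase selectivity panel and is reported as the mean of three experiments.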

Series [14] can be described thus: Plasma protein binding in mouse was determined. The format is ADME, cell-free.
Series [15] addresses Vascular endothelial growth factor receptor 2 (Homo sapiens, UniProt P35968). The series can be described thus: inhibitory activity against Vascular endothelial growth factor receptor 2. An outline of the steps: as §1
A short description of series [16]: Time required to reach the maximum plasma concentration was determined in rats at a single dose of 10 mg/kg i.v. and p.o. On the set-up: dose 10 mg/kg, route oral. Type of series: ADME, organism-based. The note with it: rat, po.
For series [17], the target named is Tyrosine-protein kinase Fgr (Homo sapiens, UniProt P09769). The series can be described thus: Inhibitory activity against Fgr kinase. An outline of the steps: as §1
For series [18], the target named is Tyrosine-protein kinase HCK (Homo sapiens, UniProt P08631). The series can be described thus: inhibitory activity against Hck kinase.
For series [19], the species on record is Rattus norvegicus. Put plainly: Dose required for inhibition of paw swelling in rat adjuvant rheumatoid arthritis model; significant reduction observed after 24 hrs. Type of series: functional.
In series [20] the target is Proto-oncogene tyrosine-protein kinase Src (Homo sapiens, UniProt P12931). The series can be described thus: Inhibitory activity against Src tyrosine kinase. Put shortly:
as §2

Some results are limits rather than exact numbers.

Tyrosine-protein kinase HCK, sequence (P08631 whole entry): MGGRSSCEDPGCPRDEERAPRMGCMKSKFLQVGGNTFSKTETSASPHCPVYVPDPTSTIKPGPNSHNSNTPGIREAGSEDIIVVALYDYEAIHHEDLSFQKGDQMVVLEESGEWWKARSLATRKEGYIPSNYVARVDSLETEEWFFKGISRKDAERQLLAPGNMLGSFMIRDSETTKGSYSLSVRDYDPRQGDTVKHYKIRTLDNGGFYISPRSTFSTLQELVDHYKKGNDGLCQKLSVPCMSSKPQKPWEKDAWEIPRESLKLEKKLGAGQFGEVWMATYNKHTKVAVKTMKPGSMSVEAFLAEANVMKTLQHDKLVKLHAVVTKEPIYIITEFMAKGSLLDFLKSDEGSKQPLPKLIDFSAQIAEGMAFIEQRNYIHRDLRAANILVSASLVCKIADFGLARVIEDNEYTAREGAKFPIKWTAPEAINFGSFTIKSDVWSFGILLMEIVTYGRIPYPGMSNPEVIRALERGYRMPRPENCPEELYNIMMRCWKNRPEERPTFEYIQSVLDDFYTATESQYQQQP
Proto-oncogene tyrosine-protein kinase Src, sequence (P12931 2-536 limits assumed): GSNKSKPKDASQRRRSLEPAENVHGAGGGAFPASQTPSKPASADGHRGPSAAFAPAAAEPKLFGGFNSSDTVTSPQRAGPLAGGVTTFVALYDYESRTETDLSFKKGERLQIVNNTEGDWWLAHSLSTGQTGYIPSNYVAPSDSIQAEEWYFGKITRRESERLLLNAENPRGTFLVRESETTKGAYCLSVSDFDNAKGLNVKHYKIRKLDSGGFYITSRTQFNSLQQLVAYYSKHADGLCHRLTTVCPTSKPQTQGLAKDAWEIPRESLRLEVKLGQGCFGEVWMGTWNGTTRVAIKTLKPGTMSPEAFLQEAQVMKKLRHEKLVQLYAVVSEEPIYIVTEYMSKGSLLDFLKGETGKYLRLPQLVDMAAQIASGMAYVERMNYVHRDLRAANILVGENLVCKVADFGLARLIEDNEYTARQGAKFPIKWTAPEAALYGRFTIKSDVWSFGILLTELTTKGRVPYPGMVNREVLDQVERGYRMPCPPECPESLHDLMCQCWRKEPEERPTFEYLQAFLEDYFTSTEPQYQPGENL
Vascular endothelial growth factor receptor 2, sequence (P35968 whole entry): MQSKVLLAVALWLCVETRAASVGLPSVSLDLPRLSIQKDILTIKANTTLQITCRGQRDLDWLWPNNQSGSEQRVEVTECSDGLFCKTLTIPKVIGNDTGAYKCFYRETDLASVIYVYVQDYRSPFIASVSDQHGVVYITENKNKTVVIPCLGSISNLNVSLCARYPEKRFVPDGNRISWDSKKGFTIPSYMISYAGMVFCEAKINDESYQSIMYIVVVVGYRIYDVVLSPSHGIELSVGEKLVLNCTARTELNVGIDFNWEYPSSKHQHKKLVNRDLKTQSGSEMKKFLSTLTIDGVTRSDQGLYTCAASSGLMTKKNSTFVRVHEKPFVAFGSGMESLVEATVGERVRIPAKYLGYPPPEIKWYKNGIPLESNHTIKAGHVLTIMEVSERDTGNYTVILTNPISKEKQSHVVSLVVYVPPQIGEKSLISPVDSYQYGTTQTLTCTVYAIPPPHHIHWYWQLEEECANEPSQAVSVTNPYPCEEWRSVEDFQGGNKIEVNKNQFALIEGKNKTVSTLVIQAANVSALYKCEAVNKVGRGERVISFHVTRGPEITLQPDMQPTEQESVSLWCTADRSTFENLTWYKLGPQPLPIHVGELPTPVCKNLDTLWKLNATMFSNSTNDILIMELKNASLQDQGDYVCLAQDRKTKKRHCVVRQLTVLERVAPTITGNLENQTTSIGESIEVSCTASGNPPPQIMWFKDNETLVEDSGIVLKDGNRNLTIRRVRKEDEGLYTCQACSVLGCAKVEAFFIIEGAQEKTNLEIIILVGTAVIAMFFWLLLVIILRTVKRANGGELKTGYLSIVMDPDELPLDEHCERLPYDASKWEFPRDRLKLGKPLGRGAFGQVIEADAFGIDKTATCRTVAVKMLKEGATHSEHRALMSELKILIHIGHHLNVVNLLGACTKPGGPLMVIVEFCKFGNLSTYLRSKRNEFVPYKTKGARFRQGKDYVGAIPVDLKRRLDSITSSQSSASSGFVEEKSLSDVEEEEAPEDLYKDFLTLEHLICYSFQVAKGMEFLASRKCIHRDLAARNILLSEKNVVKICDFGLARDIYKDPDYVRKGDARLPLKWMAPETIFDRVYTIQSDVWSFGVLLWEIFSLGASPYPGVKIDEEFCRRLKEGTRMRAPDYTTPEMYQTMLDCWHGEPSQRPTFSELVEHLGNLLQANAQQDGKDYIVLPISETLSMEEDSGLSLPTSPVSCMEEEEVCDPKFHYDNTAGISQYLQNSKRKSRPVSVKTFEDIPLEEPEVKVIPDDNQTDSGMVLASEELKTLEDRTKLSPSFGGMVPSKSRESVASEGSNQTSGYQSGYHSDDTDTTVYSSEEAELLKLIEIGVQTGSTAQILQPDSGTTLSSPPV
Tyrosine-protein kinase Fgr, sequence (P09769 whole entry): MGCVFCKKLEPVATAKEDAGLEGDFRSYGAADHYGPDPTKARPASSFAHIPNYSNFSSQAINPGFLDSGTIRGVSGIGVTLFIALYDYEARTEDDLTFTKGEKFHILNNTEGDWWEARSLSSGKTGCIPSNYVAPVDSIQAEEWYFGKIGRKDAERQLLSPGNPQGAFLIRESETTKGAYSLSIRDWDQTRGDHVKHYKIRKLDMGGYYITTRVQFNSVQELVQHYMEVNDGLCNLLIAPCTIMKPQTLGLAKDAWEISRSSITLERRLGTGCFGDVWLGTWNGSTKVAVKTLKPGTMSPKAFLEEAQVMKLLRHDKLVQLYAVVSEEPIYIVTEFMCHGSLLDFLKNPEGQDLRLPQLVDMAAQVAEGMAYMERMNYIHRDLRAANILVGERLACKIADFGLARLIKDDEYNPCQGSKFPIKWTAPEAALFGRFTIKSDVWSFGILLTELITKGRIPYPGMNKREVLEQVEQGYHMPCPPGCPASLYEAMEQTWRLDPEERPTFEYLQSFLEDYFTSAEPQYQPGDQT
Receptor tyrosine-protein kinase erbB-2, sequence (P04626 whole entry): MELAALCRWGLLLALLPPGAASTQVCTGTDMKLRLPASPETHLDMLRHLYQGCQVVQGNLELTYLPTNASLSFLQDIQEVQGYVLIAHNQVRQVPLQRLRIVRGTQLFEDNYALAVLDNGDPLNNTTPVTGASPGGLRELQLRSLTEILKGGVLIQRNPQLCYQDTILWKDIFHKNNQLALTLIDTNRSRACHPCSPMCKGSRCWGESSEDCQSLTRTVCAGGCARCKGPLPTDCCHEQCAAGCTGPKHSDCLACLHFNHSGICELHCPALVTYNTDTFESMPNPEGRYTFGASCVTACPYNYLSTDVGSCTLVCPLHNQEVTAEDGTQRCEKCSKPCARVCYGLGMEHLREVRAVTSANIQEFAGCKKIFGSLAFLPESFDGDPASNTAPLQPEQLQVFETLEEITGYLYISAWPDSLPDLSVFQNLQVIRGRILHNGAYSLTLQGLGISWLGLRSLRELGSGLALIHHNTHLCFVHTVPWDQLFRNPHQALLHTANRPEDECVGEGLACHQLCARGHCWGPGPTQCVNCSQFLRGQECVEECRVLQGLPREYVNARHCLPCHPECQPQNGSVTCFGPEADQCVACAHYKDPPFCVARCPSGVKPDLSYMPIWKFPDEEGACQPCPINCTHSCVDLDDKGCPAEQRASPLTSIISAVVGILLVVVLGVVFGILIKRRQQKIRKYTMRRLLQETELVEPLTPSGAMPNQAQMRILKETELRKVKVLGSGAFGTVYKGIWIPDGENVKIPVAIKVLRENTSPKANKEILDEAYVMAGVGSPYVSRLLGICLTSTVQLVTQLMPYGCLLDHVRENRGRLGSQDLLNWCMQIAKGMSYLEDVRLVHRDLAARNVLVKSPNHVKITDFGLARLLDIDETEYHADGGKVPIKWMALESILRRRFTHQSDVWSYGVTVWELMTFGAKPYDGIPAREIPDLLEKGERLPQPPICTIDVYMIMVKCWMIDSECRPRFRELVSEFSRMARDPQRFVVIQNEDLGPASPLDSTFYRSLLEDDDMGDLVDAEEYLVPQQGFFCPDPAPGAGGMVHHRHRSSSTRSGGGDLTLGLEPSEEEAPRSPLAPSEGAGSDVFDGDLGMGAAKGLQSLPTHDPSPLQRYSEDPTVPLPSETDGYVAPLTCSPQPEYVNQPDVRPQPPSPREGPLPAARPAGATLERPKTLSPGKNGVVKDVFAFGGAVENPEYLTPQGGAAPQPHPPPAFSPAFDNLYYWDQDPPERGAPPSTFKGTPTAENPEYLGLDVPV
Cyclin-dependent kinase 4, sequence (P11802 whole entry): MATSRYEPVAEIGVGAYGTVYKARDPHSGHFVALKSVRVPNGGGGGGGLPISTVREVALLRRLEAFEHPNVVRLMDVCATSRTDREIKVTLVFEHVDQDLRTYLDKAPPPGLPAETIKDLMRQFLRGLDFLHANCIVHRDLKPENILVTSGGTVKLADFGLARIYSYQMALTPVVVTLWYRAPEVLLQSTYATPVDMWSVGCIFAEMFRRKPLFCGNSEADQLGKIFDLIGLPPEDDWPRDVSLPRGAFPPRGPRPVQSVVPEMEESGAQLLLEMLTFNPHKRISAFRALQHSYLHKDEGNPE

Consider `Cc1cccc(Cl)c1NC(=O)c1cnc(NC(=O)C2CC2)s1`, for which the IC50 in series [1] came to 35 nM.

Consider `Cc1cccc(Cl)c1NC(=O)c1cnc(Nc2cccc(N3CCN[C@@H](C)C3)n2)s1`, for which the IC50 in [2] is 6 nM; in series [1], under 1 nM.

Regarding `Cc1cccc(Cl)c1NC(=O)c1cnc(Nc2ccccc2)s1`, the IC50 in series [2] was determined as 210 nM; in series [1], 0.6 nM.

Turning to `Cc1cccc(Cl)c1NC(=O)c1cnc(Nc2ccnnc2)s1`, the IC50 in series [2] came to 350 nM; in [1] it was 4 nM.

With `Cc1cccc(Cl)c1NC(=O)c1cnc(Nc2cc(NCCN3CCCC3)ncn2)s1`, the IC50 in series [2] came out at 19 nM. In series [1], the IC50 amounted to 0.4 nM and the Ki worked out at 0.06 nM.

For `Cc1cccc(Cl)c1NC(=O)c1cnc(Nc2cccc(NCCN3CCOCC3)n2)s1`, the IC50 was 11 nM in series [2] and under 1 nM in series [1].

Regarding `Cc1cc(C)nc(Nc2ncc(C(=O)Nc3c(C)cccc3Cl)s2)n1`, the IC50 in series [1] was found to be 50 nM.

On to `Cc1ccnc(Nc2ncc(C(=O)Nc3c(C)cccc3Cl)s2)c1`, for which the IC50 in series [2] was 85 nM; in series [1], 0.5 nM.

With `Cc1cccc(Cl)c1NC(=O)c1cnc(NC2CCCCC2)s1`, in [1], the IC50 was 374 nM.

On to `Cc1cccc(Cl)c1NC(=O)c1cnc(Nc2cc(NCCN3CCOCC3)ncn2)s1`, for which the IC50 amounted to 17 nM in [2] and 4 nM in [1].

Regarding `Cc1cc(C)nc(Nc2ncc(C(=O)Nc3c(C)cccc3Cl)s2)c1`, the IC50 in series [1] turned out to be 4 nM.

As to `Cc1cccnc1Nc1ncc(C(=O)Nc2c(C)cccc2Cl)s1`, the figures for the IC50 in [2] and in [1] were 365 nM and 7.3 nM, respectively.

Consider `Cc1cccc(Cl)c1NC(=O)c1cnc(Nc2cc(N3CCOCC3)ncn2)s1`, for which the IC50 in series [2] is 3 nM; in [1], under 1 nM.

Take `Cc1cccc(Cl)c1NC(=O)c1cnc(Nc2cccnc2)s1`: in [1], the IC50 is 6.7 nM.

Turning to `Cc1cc(C)cc(Nc2ncc(C(=O)Nc3c(C)cccc3Cl)s2)c1`, the IC50 in series [2] was 883 nM; in [1] it was 2 nM.

Regarding `Cc1cccc(Cl)c1NC(=O)c1cnc(Nc2ccccn2)s1`, the IC50 in series [1] was 1.2 nM.

As to `Cc1cccc(Cl)c1NC(=O)c1cnc(Nc2ccncc2)s1`, the IC50 in [1] was determined as 10 nM.

For `Cc1ccc(Nc2ncc(C(=O)Nc3c(C)cccc3Cl)s2)nc1`, the IC50 in [2] turned out to be 156 nM; in series [1] it was 1.1 nM.

On to `Cc1cc(N(C)c2ncc(C(=O)Nc3c(C)cccc3Cl)s2)nc(C)n1`, for which the IC50 in [1] worked out at 2340 nM.

In the case of `Cc1cc(Nc2ncc(C(=O)Nc3c(C)cccc3Cl)s2)nc(C)n1`, the IC50 in series [3] is over 25000 nM; in series [5], 6 nM; in series [11], 5200 nM; in series [12] it was over 25000 nM; in series [13], over 10000 nM; in series [2] it was 80 nM. Also, the IC50 in series [1] is 1.2 nM; in series [15] it was over 10000 nM; in series [17], under 1 nM; in series [18] it was 2 nM; in series [20], under 1 nM. The Dose in the series filed under Rattus norvegicus [4] stood at 1 mg/kg; in the series listed under Rattus norvegicus [19] it was 3 mg/kg. Besides, the MRT in series [6] stood at 4 h. In series [7], the Cl was determined as 29 mL/min/kg. In addition, the half-life in [8] is 4 h. In series [9], the bioavailability is 65%. Moreover, the Cmax in [10] came to 2000 nM. Besides, the Binding in series [14] is 93.6%. In addition, the Ki in series [1] was determined as 0.13 nM. Besides, the Tmax in [16] amounted to 1 h.

For the molecule `Cc1cc(Nc2ncc(C(=O)N(C)c3c(C)cccc3Cl)s2)nc(C)n1`, the IC50 in series [1] was determined as 277 nM.

For the molecule `Cc1cccc(Nc2ncc(C(=O)Nc3c(C)cccc3Cl)s2)n1`, the IC50 was 106 nM in series [2] and under 1 nM in series [1].
